Read-outs that look alike come from different tables or passages of the source.
How the values were obtained:
[1] = target: T1, SgvP (Streptomyces griseoviridis, UniProt R9USI6); assay: Type I binding spectra, titration of SgvP with 2
[2] = target: T1, SgvP; assay type: biochemical; settings: Fdx/Fdr, Opt13, NADP+, TCEP, no apparent intermediates detected
Method in brief: (§1)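 Reactions were run under standard conditions, with a control reaction lacking P450. Peaks containing m/z 496 and m/z 512 were taken as singly- and doubly-oxidized by-products.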

[3] = target: T1, SgvP; assay: In vitro reconstitution of C–S bond formation, SgvP with CamB/CamA; assay type: biochemical; settings: CamB/CamA as redox partners, relative to Fdx/Fdr
[4] = system: SgvP-RhFRed; assay: Enzymatic reaction with SgvP-RhFRed chimera; assay type: biochemical, Streptomyces griseoviridis; settings: NADP+, Opt13 for NADPH regeneration; without TCEP; LC-MS
[5] = system: FNS2; assay: Activity of homolog P450-RhFRed chimera FNS2; assay type: biochemical; settings: cell lysates, range of conditions
[6] = system: NK82; assay: Activity of homolog P450-RhFRed chimera NK82; assay type: biochemical; settings: cell lysates, range of conditions
[7] = system: YY64; assay: Activity of homolog P450-RhFRed chimera YY64; assay type: biochemical; settings: cell lysates, range of conditions
[8] = system: SgvP P237T; assay: Enzymatic reaction with SgvP mutant P237T; assay type: biochemical, Streptomyces griseoviridis; settings: substrate 2; same reaction conditions as wild-type SgvP
[9] = system: SgvP P237T with A238 mutated to threonine; assay: Enzymatic reaction with SgvP double mutant P237T, A238 to threonine; assay type: biochemical, Streptomyces griseoviridis; settings: substrate 2; P237T activity partially rescued by mutating A238 to threonine
[10] = system: SgvP L337F; assay: Enzymatic reaction with SgvP mutant L337F; assay type: biochemical, Streptomyces griseoviridis; settings: substrate 2; same reaction conditions as wild-type SgvP
Method in brief: as §1

[11] = system: SgvP mutants; assay: LC-MS by-product analysis of reactions with SgvP mutants; assay type: biochemical, Streptomyces griseoviridis; settings: singly- (m/z = 496) and doubly-oxidized (m/z = 512) by-products, substrate 2
Method in brief: as §1

[12] = Stability under air at ambient temperature; assay type: physicochemical; settings: two weeks
[13] = Stability in aqueous buffer; assay type: physicochemical
[14] = Behavior toward chemical oxidants; assay type: physicochemical

For pre-griseoviridin [compound 2], the binding spectrum type ([1]; SgvP incubated with various concentrations of 2) was “characteristic type I binding spectrum”, the “Kd relative to that of TleB (fold lower)” value ([1]; SgvP–2 Kd lower than TleB Kd) was 2.5 fold and the “Kd relative to that of PtmO5” value ([1]; SgvP–2 Kd vs PtmO5 Kd) was “one order of magnitude higher”. The “λmax after shift on binding of 2” value ([1]; type I binding spectrum, λmax shifted from 421 nm) was 386 nm, the “conversion to griseoviridin (1)” value [2] was “nearly full conversion to griseoviridin (1) in approximately three hours” and the “conversion to griseoviridin (1)” value [3] was “Analogous results”. The “product of incubation with SgvP-RhFRed” value [4] was “yielded only disulfide”, the “activity of homolog chimera with 2” value [5] was “none of the homologs exhibited any activity” and the “activity of homolog chimera with 2” value [6] was “none of the homologs exhibited any activity”. For the same substance, the “activity of homolog chimera with 2” value [7] was “none of the homologs exhibited any activity”, the “NMR yield of griseoviridin” value [8] was 7% and the “NMR yield of griseoviridin” value [9] was 25%. For the same substance, the “activity relative to wild-type enzyme” value [10] was “comparable – if not slightly enhanced – activity to the wild-type enzyme”, the by-products formed [11] was “several oxidized by-products had formed” and the “stability: degradation” value [12] was “remarkably stable, with no discernable degradation even after two weeks”. For the same substance, the “disulfide formation with TCEP” value ([13]; TCEP added to the reaction mixture as a reductant) was “disulfide formation was effectively prevented”, the “product in absence of SgvP-RhFRed or in buffer and co-solvent alone” value ([13]; aqueous conditions, exposure to oxygen, no TCEP, LC-MS) was “disulfide as the only product” and the “production of 1 with chemical oxidants” value ([14]; mCPBA or basic H2O2) was “we did not observe the production of 1”. The “outcome of treatment with mCPBA” value ([14]; mCPBA, crude NMR, sulfinic and sulfonic acids of 2 tentatively detected by LC-MS) was “intractable mixture” and the “outcome of treatment with basic H2O2” value ([14]; series of basic hydrogen peroxide conditions) was “ester hydrolysis, S-oxidation, or broad degradation”.

Reference: paper PMC12239663 (Journal of the American Chemical Society, 2024)
